This note sets out measurements from ChEMBL document CHEMBL3392953, “Synthesis and biological evaluation of furanoallocolchicinoids” (J Med Chem, 2015).

Data set [1] has as its system ASPC1. Put plainly: Cytotoxicity against human AsPC1 cells after 72 hrs by MTT assay. Format: functional, cell-based. As to conditions: ASPC1, 72 h. The procedure, abridged: (§1)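 Cells seeded at 3x10^5 cells/mL 24 h before assay (HEK293, AsPC-1 in DMEM; Jurkat, W1308 in RPMI-1640; 10% FCS, 2-ME). Tenfold dilutions from […] to 1 nM added; untreated cells as controls. 72 h incubation, MTT 250 µg/ml added for last 6 h, formazan dissolved in DMSO, OD read. IC50 from titration curves; inhibition index = 1 − OD(treated)/OD(control).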
On the technique in general: Formazan colour is commonly taken as a measure of viable cells.

Data set [2] concerns HEK293. The data set is described as follows: Cytotoxicity against HEK293 cells after 72 hrs by MTT assay. Format: functional, cell-based. As to conditions: Homo sapiens, HEK293, 72 h. The procedure, abridged: as §1
For data set [3], the system named is Jurkat. Put plainly: Cytotoxicity against human Jurkat cells after 72 hrs by MTT assay. The class given is functional, cell-based. Summed up: as §1
A short description of data set [4]: Cytotoxicity against mouse W1308 cells after 72 hrs by MTT assay. The class given is functional, cell-based. The following applies: W1308, 72 h. The procedure, abridged:
as §1

In data set [5] the test system is ASPC1. Put plainly: Growth inhibition of human AsPC1 cells at 100 uM after 72 hrs by MTT assay. The class given is functional. As to conditions: ASPC1, 72 h, read-out: GI.
In data set [6] the test system is HEK293. Put plainly: Growth inhibition of HEK293 cells at 100 uM after 72 hrs by MTT assay. The class given is functional. As to conditions: Homo sapiens, HEK293, 72 h; read-out: GI.
Data set [7] relates to Jurkat. Put plainly: Growth inhibition of human Jurkat cells at 100 uM after 72 hrs by MTT assay. Format: functional. The following applies: read-out: GI.
Data set [8] in a line: Growth inhibition of mouse W1308 cells at 100 uM after 72 hrs by MTT assay. The class given is functional. The following applies: W1308, 72 h, read-out: GI.
The test system of data set [9] is Mus musculus. Put plainly: Toxicity in C57BL/6 mouse assessed as interphase microtubule de-stabilizing activity by measuring leakage of rhodamine through the gut at 1 mg/kg, iv co-administered with rhodamine B by fluorimetry. Format: organism-based. On the set-up: dose 1 mg/kg, route intravenous. As to conditions: in vivo. Summed up: (§2)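 Intact mice, 6–8 wk, 3 per group; compound dissolved in DMSO at 20 mM, 4 µl diluted into 200 µl saline (1 mg/kg), mixed with 50 µl rhodamine B, single i.v. injection; controls DMSO plus rhodamine B. Killed 4 h later; organs cut, extracted in 0.3N acid in ethanol 2 h at 37 °C, centrifuged, supernatant fluorescence read with 540 nm filter.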

The subject of data set [10] is Mus musculus. Put plainly: Toxicity in C57BL/6 mouse assessed as interphase microtubule de-stabilizing activity by measuring influx of rhodamine in to heart at 1 mg/kg, iv co-administered with rhodamine B by fluorimetry. Format: organism-based. Also noted: dose 1 mg/kg, route intravenous. As to conditions: in vivo. The procedure, abridged:
as §2

The test system of data set [11] is Mus musculus. The data set is described as follows: Toxicity in C57BL/6 mouse assessed as interphase microtubule de-stabilizing activity by measuring influx of rhodamine in to spleen at 1 mg/kg, iv co-administered with rhodamine B by fluorimetry. The class given is organism-based. Also noted: dose 1 mg/kg, route intravenous. The following applies: in vivo. The procedure, abridged: as §2

The nature of data set [12]: Reduction in blood-brain barrier permeability in […]. The following applies: mouse. The class given is ADME, tissue-based, C57BL/6, Endothelial cell. Also noted: scale not given: the % may be the effect or the level left. The procedure, abridged: as §2
The nature of data set [13]: Inhibition of lamb brain tubulin polymerization assessed as reduction in microtubule assembly by spectrophotometry. On the set-up: species or system Ovis aries. Summed up:
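Tubulin purified from lamb brain by ammonium sulfate fractionation and ion-exchange chromatography. Assembly in 20 mM sodium phosphate, 1 mM EGTA, 10 mM MgCl2, 3.4 M glycerol, 1 mM GTP, pH 6.5, started by warming to 37 °C; turbidity followed at 350 nm over time. Inhibition plotted against ligand:tubulin molar ratio.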

Data set [14] is described as follows: Induction of apoptosis in mouse W1308 cells assessed as pre-apoptotic cells level at 200 nM after 48 hrs by 3,3'-dihexyloxacarbocyanine iodide and propidium iodide staining based flow cytometry (reference value: 17%). The class given is functional. On the technique in general: In flow cytometry, cells or beads pass a laser one at a time.
Data set [15] in a line: Induction of apoptosis in mouse W1308 cells assessed as apoptotic cells level at 200 nM after 48 hrs by 3,3'-dihexyloxacarbocyanine iodide and propidium iodide staining based flow cytometry (reference value: 11%). Format: functional.

The structures appear in SMILES notation. Some results are limits rather than exact numbers.

Consider `COc1cc2c(c(OC)c1OC)-c1cc3cc(CCO)oc3cc1[C@@H](NC(C)=O)CC2`, for which the IC50 is 2 µM with ASPC1 [1], 1 µM in the data set on HEK293 [2], 1 µM in the data set on Jurkat [3] and 1 µM in data set [4]. Also, the inhibition of growth at 100 µM (in the data set with ASPC1 [5]; in the data set on HEK293 [6]; in the data set with Jurkat [7]; in data set [8]) was 50% each time.
As to `COC(=O)CCCCCCCCc1cc2cc3c(cc2o1)[C@@H](NC(C)=O)CCc1cc(OC)c(OC)c(OC)c1-3`, the IC50 (in the data set on ASPC1 [1]; with HEK293 [2]; with Jurkat [3]; in data set [4]) was greater than 100 µM throughout.
For the compound `COc1ccc(/C=C\c2cc(OC)c(OC)c(OC)c2)cc1O` [COMBRETASTATIN A4], the Activity result is recorded as “Toxic” with Mus musculus [9], “Toxic” in the data set on Mus musculus [10], “Toxic” with Mus musculus [11] and 40% in [12]. In addition, the ligand/tubulin molar ratio in data set [13] is 0.09.
As to `COc1cc2c(c(OC)c1OC)-c1cc3cc(-c4ccccn4)oc3cc1[C@@H](NC(C)=O)CC2`, the IC50 in the data set with ASPC1 [1] is 20 µM; with HEK293 [2], 20 µM; in the data set on Jurkat [3], 20 µM; in data set [4] it was 10 µM.
For `COc1cc2c(c(OC)c1OC)-c1cc3ccn(C)c3cc1C(=O)CC2`, the IC50 was 0.8 µM in the data set on ASPC1 [1], less than 0.2 µM in the data set on HEK293 [2], less than 0.1 µM in the data set with Jurkat [3] and less than 0.2 µM in [4].
`COc1cc2c(c(OC)c1OC)-c1cc3cc(COC(C)=O)oc3cc1[C@@H](NC(C)=O)CC2`: the IC50 in the data set on ASPC1 [1] was 2 µM; in the data set on HEK293 [2], 1 µM; with Jurkat [3], 1 µM; in data set [4], 1 µM. Besides, the inhibition of growth at 100 µM (in the data set with ASPC1 [5]; in the data set with HEK293 [6]; with Jurkat [7]; in data set [8]) was 50% in each case.
As to `COc1cc2c(c(OC)c1OC)-c1ccc(OC)c(=O)cc1[C@@H](NC(C)=O)CC2` [COLCHICINE], the Activity result with Mus musculus [9], with Mus musculus [10] and with Mus musculus [11] was “Toxic” each time.
As for `CCN(CC)Cc1cc2cc3c(cc2o1)[C@@H](NC(C)=O)CCc1cc(OC)c(OC)c(OC)c1-3`, the IC50 in the data set on ASPC1 [1] was 20 µM; in the data set with HEK293 [2] it was greater than 100 µM; in the data set with Jurkat [3], greater than 100 µM; in data set [4] it was greater than 100 µM.
As to `COc1cc2c(c(OC)c1OC)-c1cc3cc(C4(O)CCCC4)oc3cc1[C@@H](NC(C)=O)CC2`, the IC50 was found to be 20 µM in the data set with ASPC1 [1], 4 µM in the data set with HEK293 [2], 4 µM with Jurkat [3] and 8 µM in data set [4]. Moreover, the inhibition of growth at 100 µM (in the data set with ASPC1 [5]; in the data set with HEK293 [6]; with Jurkat [7]; in [8]) was 50% each time.
With `COc1cc2c(c(OC)c1OC)-c1cc3cc(-c4ccccc4)oc3cc1[C@@H](NC(C)=O)CC2`, the IC50 is 20 µM in the data set on ASPC1 [1], 4 µM in the data set on HEK293 [2], 4 µM in the data set with Jurkat [3] and 8 µM in [4].
For `COc1cc2c(c(OC)c1OC)-c1ccc3c(ccn3C)c1C(=O)CC2`, the IC50 (with ASPC1 [1]; in the data set on HEK293 [2]; with Jurkat [3]; in data set [4]) was less than 0.02 µM each time. Moreover, the Activity amounted to 20% in data set [14] and 29% in [15].
For `COc1cc2c(c(OC)c1OC)-c1cc3cc(C(C)O)oc3cc1[C@@H](NC(C)=O)CC2` (some centres undefined), the IC50 was less than 0.2 µM with ASPC1 [1]; less than 0.2 µM in the data set on HEK293 [2]; less than 0.2 µM in the data set on Jurkat [3]; less than 0.2 µM in data set [4]; 0.3 molar ratio in data set [13]. The inhibition of growth at 100 µM (in the data set on ASPC1 [5]; in the data set on HEK293 [6]; in the data set on Jurkat [7]; in data set [8]) was 60% in each case. Besides, the Activity in [14] came to 29%; in data set [15], 20%.
